Assay outcomes (PubChem BioAssay)
NPY-Y2 antag = NPY-Y2 receptor antagonists, primary screen, cell-based. NPY-Y2 expressing cells, antagonist mode. inhibition, % at 2.7 µM. 140,000 compounds, 0.99% hits. AID 793, 2007;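 note: 0% = vehicle with agonist challenge and 100% = reference antagonist with challenge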
NPY1 pot ag = NPY-Y1 receptor potentiators or agonists, primary screen, cell-based | AID 1304, 2008 | 220,000 compounds, 0.37% hits | activation, % at 3.6 µM | NPY-Y1 expressing cells, potentiator/agonist activation | Neuropeptide Y receptor type 1 (Homo sapiens), P25929; in the data active = activation above about 33%, passing the limit was not always enough;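 note: cells stimulated with NPY at EC10 then isoproterenol at EC100; 0% = low agonist plus stimulus and 100% = saturating agonist plus stimulus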
PGE2 EP2 inh = human EP2 receptor antagonists, primary screen, TR-FRET cAMP, C6 glioma cells | 260,000 compounds, 0.52% hits | inhibition, % at 25 µM | C6 glioma cells expressing human EP2; cells stimulated with saturating PGE2;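 active = percent inhibition above 40 after rounding to a whole number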;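 note: rat C6 glioma host cells with rolipram phosphodiesterase inhibitor present; the protocol text gives 20 µM as final concentration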
Target sequence (P43116 whole entry, looked up): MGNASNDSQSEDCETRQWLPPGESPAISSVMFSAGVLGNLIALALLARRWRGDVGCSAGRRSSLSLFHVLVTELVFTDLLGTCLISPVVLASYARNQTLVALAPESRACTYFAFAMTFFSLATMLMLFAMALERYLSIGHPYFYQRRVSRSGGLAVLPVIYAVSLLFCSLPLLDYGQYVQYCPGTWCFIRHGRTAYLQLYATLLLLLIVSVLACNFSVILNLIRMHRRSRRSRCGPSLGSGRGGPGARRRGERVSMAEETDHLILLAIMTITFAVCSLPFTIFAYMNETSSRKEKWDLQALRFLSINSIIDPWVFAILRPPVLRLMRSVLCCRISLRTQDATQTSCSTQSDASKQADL
EP2 mod = EP2 receptor modulators, cAMP readout, primary screen, cell-based, HTRF cAMP, PGE2 stimulation. Prostaglandin E2 receptor EP2 subtype (Homo sapiens), P43116. induction, % at 25 µM. EP2-expressing cells, cAMP HTRF FRET, PGE2 co-stimulation. 260,000 compounds, 0.83% hits. AID 940, 2007;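 active = compounds whose cAMP rise, as percent of the full-agonist control response, exceeds 60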;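 note: rat C6 glioma line stably carrying human EP2 under a CMV promoter; the protocol text gives 20 µM as final concentration; 100% = response of wells given 1 µM PGE2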
NPY-Y1 antag = NPY-Y1 receptor antagonists, primary screen, cell-based. Neuropeptide Y receptor type 1 (Homo sapiens), P25929. HEK293-CNG Y1 cells, membrane potential fluorescence; NPY at EC95, then isoproterenol. inhibition, % at 3.6 µM. 200,000 compounds, 1% hits. AID 1040, 2008;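 active = inhibition above the campaign mean inhibition of all tested compounds plus 3 SD, cut at about 20% in these data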;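 note: 0% = DMSO wells given NPY plus isoproterenol and 100% = isoproterenol alone without NPY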
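Material: HEK293 Y1/CNG channel cell line | Also added: NPY (25 nM), isoproterenol (1 µM), Ro 20-1724 (25 µM) | Compound: One concentration, 3.6 µM, in 0.4% DMSO | Schedule: 3 h dye uptake, 1 h room-temperature compound, 45 min post-isoproterenol | Signal: Membrane-potential fluorescent dye readout | Read-out: % inhibition of NPY effect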
NPY-Y2 PAM-ag = NPY-Y2 potentiators or agonists, primary screen, cell-based; Neuropeptide Y receptor type 2 (Homo sapiens), P49146; cells expressing NPY-Y2, potentiator/agonist read-out; activation, % at 3.6 µM; 220,000 compounds, 0.45% hits; in the data active = activation above about 27%;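 note: cells stimulated with NPY near EC25 plus isoproterenol at EC100; 0% = vehicle plus submaximal agonist and 100% = vehicle plus saturating agonist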
NPY-Y1 ant conf = NPY-Y1 receptor antagonists, retest of hits, confirmation, HEK293-CNG cells, membrane potential fluorescence, triplicate; 1,200 compounds, 21% hits; shares compounds with NPY-Y1 antag; inhibition, % at 3.6 µM; cAMP; NPY challenge against isoproterenol-raised cAMP; in the data active = inhibition above about 20%;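 note: 0% = vehicle with agonist plus stimulus and 100% = stimulus alone without agonist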
NPY-Y2 antag ct = NPY-Y2 receptor antagonists, selectivity check, confirmation, counter-screen for NPY-Y1 antagonist project, HEK293-CNG cells, membrane potential fluorescence, triplicate; AID 1255, 2008; 1,200 compounds, 28% hits; antagonism; cells given NPY, then isoproterenol; inhibition, % at 3.6 µM; shares compounds with NPY-Y1 antag;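 note: 0% = DMSO with agonist challenge and 100% = reference antagonist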
Active calls of the source: *; . = not tested or not shown. An excerpt weighted towards active compounds, which were near 2.8% of everything screened. Cut-off read from the data, not from the text of the source, unless noted: active = inhibition above about 17%; inactive = the rest.

SMILES	NPY-Y2 antag	NPY1 pot ag	PGE2 EP2 inh	EP2 mod	NPY-Y1 antag	NPY-Y2 PAM-ag	NPY-Y1 ant conf	NPY-Y2 antag ct
Cc1ccc(C)n1-c1ccccc1N1CCCCC1	.	8.7	5.3	63.5*	56.2*	12.4	3.0	3.1
c1ccc(COc2ccccc2CNC2CCCC2)cc1	.	-14.1	6.3	48.8	31.8*	0.1	4.4	5.3
Cc1cccc(NC(=O)C2CCN(S(=O)(=O)c3cccc4nsnc34)CC2)n1	-1.6	-32.9	.	-34.8	4.6	1.6	.	.
Cc1cccnc1C1(O)CCN(C(=O)c2ccc(Cn3cccn3)o2)CC1	.	.	.	-6.2	.	.	.	.
CC(C)Cn1cc(C(=O)N2CCC(C)CC2)c2c3ccccc3n(C)c2c1=O	.	-1.6	5.5	-31.9	23.0*	-12.6	3.7	8.1
CCc1ccc(NC(=O)/C(C#N)=C/c2cc3ccc(C)cc3nc2N2CCOCC2)cc1	2.1	-15.8	8.3	24.1	-3.4	-10.1	.	.
N#C/C(=N\Nc1cccc2ccccc12)c1nnc2n1CCCCC2	-0.9	1.4	7.9	-0.8	20.3*	0.0	-0.9	2.6
CCCC(c1nnnn1C1CCCCC1)N(Cc1ccccc1)Cc1cc2cc(C)ccc2[nH]c1=O (centres undefined)	.	.	8.8	23.7	.	.	.	.
CC1(C)[C@H]2CC[C@]1(C)[C@H](OC(=O)CSC#N)C2	.	.	8.5	-8.7	.	.	.	.
O=C(NC(=S)Nc1ccc(Oc2ccccc2)cc1)c1ccc(Cl)cc1	4.5	-34.1	21.2	29.9	20.4*	-5.8	9.4	10.5
COCCNC(=O)Cn1nc2c(C)cc3ccccc3n2c1=O	.	.	.	-5.6	.	.	.	.
CCn1nc(CC(=O)Nc2nnc(CC(=O)N3CCCC3)s2)c2ccccc2c1=O	4.3	-17.6	15.7	19.5	20.4*	-20.2	-0.7	4.2
Cc1cc(SCC(=O)N/N=C/c2ccc(O)c(O)c2O)c(C)cc1Br	-0.7	1.5	4.6	-2.9	-1.6	3.5	.	.
CCN1/C(=C/C=C/c2oc3ccc4ccccc4c3[n+]2CC)Oc2ccc3ccccc3c21	.	-24.1	5.3	-22.2	35.4*	-28.3	30.2*	29.5*
C#CCn1c(S(=O)(=O)Cc2ccc(OC)cc2)nc(-c2ccccc2)c1-c1ccccc1	12.2	-4.3	-1.0	45.4	20.4*	-27.1	8.3	4.0
CCOc1ccc2c(c1)C(C)=CC(C)(C)N2S(=O)(=O)c1ccc(C)cc1	.	-28.0	9.3	45.7	56.9*	-23.9	39.4*	25.1*
CCCC(=O)N1CCN(c2ccc(NC(=O)c3ccc([N+](=O)[O-])o3)cc2Cl)CC1	.	-19.8	27.3	-47.3	3.6	-4.1	.	.
Fc1cccc(Cc2noc(CN3CCN(C4CCc5ccccc5C4)CC3)n2)c1 (centres undefined)	.	-15.2	1.9	-53.0	23.5*	-20.2	17.1	12.6
COc1cccc(C(=O)N2CCN(C3CCCC(C)C3)CC2)c1 (centres undefined)	.	.	6.8	-12.0	.	.	.	.
CCC(CC)=NNC(=O)c1ccccc1OCc1ccc(F)cc1	6.3	-66.4	5.5	11.7	21.1*	-34.9	4.1	6.7
CCCn1c(SCc2ccc(Cl)cc2)nc2c1c(=O)[nH]c(=O)n2C	12.4	-33.4	4.4	47.8	23.9*	-8.4	22.5*	39.9*
c1ccc(-c2ccccc2OCCCN2CCCC2)cc1	6.2	-0.9	6.1	-26.9	16.8	1.3	.	.
Cc1ccccc1OCc1nc2ccccc2c(=O)n1NC(=O)c1ccco1	3.8	-25.7	9.8	33.2	20.4*	-21.0	8.1	9.2
CCCCSc1nc(CCC)cc(=O)[nH]1	5.4	-21.8	4.6	14.9	5.2	-17.5	.	.
O=C(NCCO)C(c1ccccc1)c1ccccc1	0.8	3.3	11.1	15.1	-7.3	4.9	.	.
SMILES	NPY-Y2 antag	NPY1 pot ag	PGE2 EP2 inh	EP2 mod	NPY-Y1 antag	NPY-Y2 PAM-ag	NPY-Y1 ant conf	NPY-Y2 antag ct
CC(=O)Nc1ccc(S(=O)(=O)Nc2nc(C)cc(-n3nc(C)cc3C)n2)cc1	5.2	-20.6	12.5	4.2	22.4*	-5.9	9.5	9.5
CC(C)N(C(=O)CSc1nn2c(=O)c(C(C)(C)C)nnc2s1)c1ccccc1	-1.9	-8.8	18.1	31.8	-0.3	16.2	.	.
COc1ccc(-c2ccc(-c3noc(-c4ccco4)n3)c(OC)n2)cc1	1.1	-3.0	7.9	38.4	78.0*	6.5	3.2	4.8
CCC(=O)Nc1sc(C(=O)Nc2cccc(C)c2C)c(C)c1C#N	.	.	16.4	-41.7	.	.	.	.
CC1CCC/C(=N/Nc2ccc([N+](=O)[O-])cc2[N+](=O)[O-])C1 (centres undefined)	2.5	13.4	19.5	27.1	8.9	1.8	.	.
CCN1C(=O)c2ccc(C(=O)NCc3ccc4c(c3)OCO4)cc2C1=O	2.8	-24.9	5.9	3.3	25.6*	-4.9	4.7	7.8
CC1=CC(C)(C)n2c(O)c(N=NC(N)=S)c3c(C)c(C)cc1c32	.	39.6	1.6	-9.8	.	-0.3	.	.
CCCSc1nc(-n2ncc(C#N)c2N)c2c3c(sc2n1)CCC(C)C3 (centres undefined)	12.2	-54.5	6.2	46.4	21.1*	-27.7	6.1	10.6
CC1(C)CC(N2CCCC2)=CC(=[N+]2CCCCCC2)C1	.	-24.6	10.2	-30.5	26.4*	3.3	22.8*	11.5
